# Measured values reported in ChEMBL document CHEMBL3414513, “Synthesis and biological evaluation of betulonic acid derivatives as antitumor agents” (Eur J Med Chem, 2015).
# pIC50: −log10 of the molar value. Activity calls are given as the source filed them. The rule behind the calls is not given here.
# What was measured:
# [1] = tested on: MGC-803; assay: Cytotoxicity against human MGC803 cells after 72 hrs by MTT assay; type: functional, cell-based
# How it was run: (§1)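 Cancer lines grown in RPMI 1640 with 10% heat-inactivated FBS, 37 °C, 5% CO2. Cells trypsinized at 80-90% confluence, seeded at 2×10^3/well overnight, then given compounds (DMSO stocks diluted in medium) at various concentrations for 72 h at 37 °C. Controls: 0.1% DMSO negative, adriamycin positive. MTT (5 mg/ml) added for 4 h, formazan dissolved in SDS 12 h, A595 read. IC50 from dose-response curves.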
# [2] = (§2) Cytotoxicity against human PC3 cells after 72 hrs by MTT assay; type: functional, cell-based; conditions: PC-3, 72 h
# How it was run: as §1, with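 “Cells” for “Cancer lines grown in RPMI 1640 with 10% heat-inactivated FBS, 37 °C, 5% CO2. Cells”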
# [3] = tested on: PC-3; assay: as §2; type: functional, cell-based
# How it was run: as §1, with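 “Cells” for “Cancer lines grown in RPMI 1640 with 10% heat-inactivated FBS, 37 °C, 5% CO2. Cells”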
# [4] = tested on: Bcap37; assay: Cytotoxicity against human Bcap37 cells after 72 hrs by MTT assay; type: functional, cell-based; how it was run: as §1
# [5] = tested on: A-375; assay: Cytotoxicity against human A375 cells after 72 hrs by MTT assay; type: functional, cell-based; how it was run: as §1
# [6] = tested on: MCF7; assay: Cytotoxicity against human MCF7 cells after 72 hrs by MTT assay; type: functional, cell-based; how it was run: as §1
# [7] = tested on: MGC-803; assay: Selectivity index, ratio of IC50 for mouse NIH/3T3 cells to IC50 for human MGC803 cells; type: functional
# How it was run: (§3)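 Index is the IC50 in normal NIH3T3 cells divided by the IC50 in each cancer line. […] HCPT and adriamycin were used as positive controls.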
# [8] = tested on: PC-3; assay: Selectivity index, ratio of IC50 for mouse NIH/3T3 cells to IC50 for human PC3 cells; type: functional; how it was run: as §3
# [9] = tested on: Bcap37; assay: Selectivity index, ratio of IC50 for mouse NIH/3T3 cells to IC50 for human Bcap37 cells; type: functional; how it was run: as §3
# [10] = tested on: A-375; assay: Selectivity index, ratio of IC50 for mouse NIH/3T3 cells to IC50 for human A375 cells; type: functional; how it was run: as §3
# [11] = tested on: MCF7; assay: Selectivity index, ratio of IC50 for mouse NIH/3T3 cells to IC50 for human MCF7 cells; type: functional; how it was run: as §3
# [12] = tested on: MGC-803; assay: Induction of apoptosis in human MGC803 cells at 5 uM after 12 to 48 hrs by acridine orange/ethidium bromide staining-based fluorescence microscopic analysis; type: functional, cell-based
# How it was run: (§4)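 MGC-803 cells at 5×10^4 cells/mL were seeded in 6-well plates. Medium was replaced with fresh medium plus 10% FBS containing compound, 5 µM for 12-48 h. Controls: HCPT 10 µM for 48 h, DMSO. Cells were washed with PBS and the coverslip was inverted onto 20 µL AO/EB stain (100 µg/mL). Fluorescence microscopy scored live, early apoptotic, late apoptotic and necrotic nuclei.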
# [13] = tested on: MGC-803; assay: Induction of apoptosis in human MGC803 cells assessed as necrotic cells at 5 uM after 12 to 48 hrs by acridine orange/ethidium bromide staining-based fluorescence microscopic analysis; type: functional, cell-based; how it was run: as §4
# [14] = tested on: MGC-803; assay: Induction of apoptosis in human MGC803 cells assessed as appearance of compact condensed and crescent shaped cells at 5 uM after 12 to 48 hrs by Hoechst 33258 staining-based fluorescence microscopic analysis; type: functional, cell-based
# How it was run: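 MGC-803 cells (5×10^4 cells/mL, 6-well plates) were treated at 5 µmol/L for 12-48 h in fresh medium with 10% FBS. Controls: HCPT 10 µM for 48 h, DMSO. Cells were fixed in 4% paraformaldehyde for 10 min and stained with Hoechst 33258 for 5 min. Fluorescence microscopy used 350 nm excitation and 460 nm emission.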
# [15] = tested on: MGC-803; assay: Induction of apoptosis in human MGC803 cells assessed as DNA fragmentation at 5 uM after 12 to 48 hrs by TUNEL assay; type: functional, cell-based
# How it was run: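 MGC-803 cells (5×10^4 cells/mL, 6-well) were exposed at 5 µM for 12-48 h. Controls: HCPT 10 µM for 48 h, DMSO. Colorimetric TUNEL: fixed in 4% paraformaldehyde 40 min, permeabilized on ice, endogenous peroxidase quenched with 0.3% H2O2/methanol 20 min. Then TdT plus biotin-dUTP 60 min at 37 °C, streptavidin-HRP 30 min, DAB 10 min. Brown precipitate scored by light microscopy.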
# [16] = tested on: MGC-803; assay: Induction of apoptosis in human MGC803 cells assessed as apoptosis ratio at 10 uM after 36 hrs by Annexin V-FITC/propidium iodide staining-based flow cytometric analysis; type: functional
# How it was run: (§5)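 MGC-803 cells were treated at 10 µM, with 36 h among the time points; HCPT 10 µM served as positive control. Cells at 1×10^6/mL were washed in cold PBS and resuspended in 500 µL binding buffer. Staining used 5 µL Annexin V-FITC plus 5 µL PI for 20 min in the dark, then flow cytometry. Apoptosis ratio is early plus late apoptotic quadrants.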
# [17] = tested on: MGC-803; assay: Induction of apoptosis in human MGC803 cells at 10 uM by Annexin V-FITC/propidium iodide staining-based flow cytometric analysis; type: functional, cell-based; conditions: TDE = time-dependent effect; how it was run: as §5
# [18] = Upregulation of p53 expression in human MGC803 cells at 2.5 to 10 uM after 12 hrs by Western blot analysis; type: functional, cell-based; conditions: MGC-803
# How it was run: (§6)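 MGC-803 cells were treated at 2.5, 5 or 10 µM for 12 h, then collected. Western blots were probed with anti-p53 and anti-Bax (1:500 to 1:1000), with β-actin as loading reference.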
# [19] = Upregulation of Bax expression in human MGC803 cells at 2.5 to 10 uM after 12 hrs by Western blot analysis; type: functional, cell-based; conditions: MGC-803; how it was run: as §6
# [20] = tested on: MGC-803; assay: Induction of apoptosis in human MGC803 cells assessed as activation of caspase-3 using Ac-[…]-pNA as probe at 2.5 to 10 uM after 12 hrs; type: functional, cell-based
# How it was run: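 MGC-803 cells were treated at 2.5, 5 or 10 µM for 12 h. Cells (1×10^6/mL) were washed in cold PBS, lysed on ice for 25 min and spun at 18000 g for 15 min. Supernatant was mixed with reaction buffer and Ac-[…]-pNA and incubated at 37 °C for 2-3 h in the dark. A405 was read against a lysis/reaction buffer blank.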
# [21] = tested on: MGC-803; assay: Induction of apoptosis in human MGC803 cells assessed as activation of caspase-9 using Ac-LEHD-pNA as probe at 2.5 to 10 uM after 12 hrs; type: functional, cell-based
# How it was run: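 MGC-803 cells were treated at 2.5, 5 or 10 µM for 12 h. Cells were lysed on ice for 25 min and spun at 16000 g for 15 min. Supernatant was mixed with reaction buffer and Ac-LEHD-pNA and incubated at 37 °C for 2-3 h in the dark. A405 was read against a buffer blank.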
compound,measurement,setting,value
C=C(C)[C@@H]1CC[C@]2(C(=O)OCCCCN3CCCCC3)CC[C@]3(C)[C@H](CC[C@@H]4[C@@]5(C)CCC(=O)C(C)(C)[C@@H]5CC[C@]43C)[C@@H]12,Activity,[1],Dose-dependent effect
same,pIC50,"[1]; MGC-803, 72 h",5.44
same,pIC50,[2],5.25
same,Activity,[3],Dose-dependent effect
same,Activity,[4],Dose-dependent effect
same,pIC50,"[4]; Bcap37, 72 h",5.38
same,Activity,[5],Dose-dependent effect
same,pIC50,"[5]; A-375, 72 h",5.11
same,Activity,[6],Dose-dependent effect
same,pIC50,"[6]; MCF7, 72 h",5.28
same,Ratio IC50,[7],7.38
same,Ratio IC50,[8],4.75
same,Ratio IC50,[9],6.33
same,Ratio IC50,[10],3.41
same,Ratio IC50,[11],5.11
same,Activity,[12],Active
same,Activity,[13],inactive
same,Activity,[14],Active
same,Activity,[15],Active
same,Activity,[16],28.33%
same,Activity,[17],tde
same,Activity,[18],Active
same,Activity,[19],Active
same,Activity,[20],Active
same,Activity,[21],Active
